Hits are enriched below; roughly 2.1% of the tested compounds scored in any of these assays.
XiGFP reactiv – activators of inactive X chromosome reactivation, primary screen, imaging, XiGFP fibroblasts, GFP high-content imaging, set 2 | XiGFP mouse fibroblasts, % GFP-positive cells imaging, 3 d; cells co-treated with 5-aza-dC sensitizer; scaled so ellipticine positive control = 100% | activation, % at 7.58 µM | 360,000 tested, 0.055% active;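 active means mean normalized replicate activation at least 10% and every replicate at or above 10%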;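 further: 0% = median of on-plate neutral control wells and 100% = ellipticine 6 µM median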
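Material: XiGFP fibroblasts, SV40-immortalized; Buffer or medium: DMEM containing 5-aza-dC; Compound dosing: single point; Times: 3 days compound exposure.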
C2C12 statin – suppressors of statin myotoxicity in C2C12 myotubes, primary screen, cell-based, single point, plate reader. C2C12 myotubes + simvastatin, ATP luminescence, 48 h; scaled: DMSO 0, geranylgeraniol control 100. rescue of ATP level, % at 7.49 µM. 330,000 tested, 0.78% active;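 active means mean ATP rescue above about 67%, or every replicate alone reaching that limit, limit read from the data, passing the limit was not always enough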;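 further: myotubes were challenged with 10 µM simvastatin during compound exposure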
DENV2 CPE – inhibitors of DENV2 cytopathic effect, primary screen, cell-based, plate reader, single concentration | AID 651640, 2012 | 350,000 tested, 1.7% active | CPE inhibition, % at 9.99 µM | DENV2-infected cells, cytopathic effect rescue; in the data active means CPE inhibition above about 20%, passing the limit was not always enough; tested in BHK-21 cells;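 further: 0% = median of neutral control wells and 100% = median of positive control wells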
Cneo AK release – Cryptococcus neoformans cell lysis inducers, primary screen, AK release luminescence, single concentration; C. neoformans lysis, adenylate kinase release luminescence, 4 h; normalised: neutral wells 0, clomiphene wells 100; lysis activity, % at 15 µM; 360,000 tested, 0.2% active; AID 651654, 2012;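 active means mean lysis activity across replicates of at least 80%, whatever share of replicates individually reach that level; inactive means mean lysis activity below 80%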
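Material: C. neoformans cells; Schedule: 4 h static compound exposure, 37 °C, read 1 h post-reagent; Measured by: adenylate kinase release luminescence; Read-out: signal increase indicating cell lysis; Controls: Clomiphene as positive lysis control.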
Numbers without * were called inactive.

Screening COc1ccc(C#Cc2ccc3c(c2)[C@@H]2[C@@H](CCN2C(=O)C2CCOCC2)[C@@H](CO)N3)cc1 returned XiGFP reactiv 0, C2C12 statin 20 and Cneo AK release 12.
`Cc1ccc(S(=O)(=O)N[C@H]2CC[C@H](CC(=O)N3CCc4ccccc4C3)O[C@@H]2CO)cc1` gave XiGFP reactiv 0, C2C12 statin -5, DENV2 CPE 3 and Cneo AK release 10.
`C[C@@H]1CN([C@@H](C)CO)C(=O)c2cc(NC(=O)Nc3ccccc3)ccc2O[C@@H](C)CCCCO[C@@H]1CN(C)C(=O)CCC(F)(F)F` gave XiGFP reactiv 0, DENV2 CPE 0 and Cneo AK release 1.
Screening CCc1c(O)nc(SC2CC(=O)N(c3ccccc3)C2=O)[nH]c1=O (stereo not given) returned C2C12 statin 106* and Cneo AK release 0.
Cc1cccc(N2CCN(C(=O)c3nn(C)c4c3CS(=O)(=O)c3ccccc3-4)CC2)c1C was read as XiGFP reactiv 0, C2C12 statin -11, DENV2 CPE 36* and Cneo AK release 1.
For CN(C)CCN(Cc1ccc(Cl)cc1)c1ccccn1 the results were XiGFP reactiv 15*, C2C12 statin -6, DENV2 CPE 0 and Cneo AK release 1.
CC(=O)N(C)C[C@@H]1Oc2ncc(-c3ccc(F)cc3)cc2C(=O)N([C@H](C)CO)C[C@H]1C was read as XiGFP reactiv 0, C2C12 statin -12, DENV2 CPE 59* and Cneo AK release -3.
COc1ccc(CN2CCC(=O)N([C@H](CO)c3ccccc3)CC2)cc1 was read as XiGFP reactiv 0, C2C12 statin 2, DENV2 CPE 26* and Cneo AK release 1.
For Cc1ccccc1S(=O)(=O)NCC[C@@H]1CC[C@H](NC(=O)C2CCCC2)[C@@H](CO)O1 the results were XiGFP reactiv 0, C2C12 statin 8, DENV2 CPE 23* and Cneo AK release 1.
`c1ccc2c(CCNc3ncnc4nc[nH]c34)cccc2c1` gave C2C12 statin 86* and Cneo AK release -2.
Screening C#CCOCCOCCOCCNc1nc(N2CCOCC2)nc(N2CCN(C(=O)[C@H](CCCN=C(N)N)n3cc(C(N)[C@@H](C)CC)nn3)CC2)n1 (stereo not given in full) returned XiGFP reactiv 0, C2C12 statin 1, DENV2 CPE 119* and Cneo AK release 1.
For O=C(Nc1ccc2nc3n(c(=O)c2c1)CCCC3)c1cccc(F)c1 the results were XiGFP reactiv 0, C2C12 statin -33, DENV2 CPE -5 and Cneo AK release 0.
Screening c1ccc(-c2ncc(CN3CCN(c4ccccn4)CC3)[nH]2)cc1 returned XiGFP reactiv 0, C2C12 statin 79*, DENV2 CPE 4 and Cneo AK release -1.
Screening CC1CCCCN1C(=O)COC(=O)C1CCN(S(=O)(=O)c2ccc(Cl)c(C(F)(F)F)c2)CC1 (stereo not given) returned XiGFP reactiv 0, C2C12 statin -2, DENV2 CPE 27* and Cneo AK release 0.
c1cnc2ccc(-c3ccc4ncccc4c3)cc2c1 was read as XiGFP reactiv 0, C2C12 statin -9, DENV2 CPE -5 and Cneo AK release -3.
`CC(C)CC(NC(=O)OC(C)(C)C)c1cn([C@@H](CCC(=O)OC(C)(C)C)C(=O)N2CCN(C(=O)OC(C)(C)C)CC2)nn1` (stereo not given in full) gave XiGFP reactiv 0, C2C12 statin 6, DENV2 CPE 10 and Cneo AK release 0.
Screening COc1ccc(S(=O)(=O)Nc2ccc3c(c2)C(=O)N([C@@H](C)CO)C[C@H](C)[C@@H](CN(C)C(=O)Nc2cccc4ccccc24)OCCCC[C@@H](C)O3)cc1 returned XiGFP reactiv -1 and DENV2 CPE 26*.
For O=C(OCC(=O)N1CCc2ccccc21)[C@@H]1CC(O)CN1S(=O)(=O)c1ccccc1[N+](=O)[O-] (stereo not given in full) the results were XiGFP reactiv 0, C2C12 statin 14, DENV2 CPE inconclusive and Cneo AK release -2.
C[C@@H]1CN([C@H](C)CO)C(=O)c2cc(NC(=O)Nc3ccc4c(c3)OCO4)ccc2O[C@@H](C)CCCCO[C@H]1CN(C)S(=O)(=O)c1ccc(Cl)cc1 was read as XiGFP reactiv 0, DENV2 CPE 38* and Cneo AK release -10.
